Experimental data from different studies.
Target: Protein kinase C gamma type (PRKCG, Homo sapiens, UniProt P05129)

| SMILES | effect on | action | technique | tested at | measurement | value |
| --- | --- | --- | --- | --- | --- | --- |
| CCN(CC)c1ccc(C2=NNC(=O)CC2C)cc1[N+](=O)[O-] (stereo not shown) | enzyme activity | inhibitor |  | 10 µM | remaining activity | 96% |
| CC(C)(O)[C@H]1CC[C@H](Nc2ccc3ncc(-c4cccc(C(F)(F)F)c4)n3n2)CC1 | enzyme activity | inhibitor |  | 1 µM | remaining activity | 99% |
| CCCS(=O)(=O)Nc1ccc(F)c(C(=O)c2c[nH]c3ncc(-c4ccc(Cl)cc4)cc23)c1F | enzyme activity | inhibitor |  | 1 µM | inhibition | < 20% |
| CNC(=O)c1cc(Oc2ccc(NC(=O)Nc3ccc(Cl)c(C(F)(F)F)c3)cc2)ccn1 | enzyme activity | inhibitor |  | 10 µM | inhibition | 9% |
| CC(C)(C)c1nc(-c2cccc(NS(=O)(=O)c3c(F)cccc3F)c2F)c(-c2ccnc(N)n2)s1 | enzyme activity | inhibitor | radiometric | 1 µM | remaining activity | 102% |
| COc1cc(/C=C/C(=O)CC(=O)/C=C/c2ccc(O)c(OC)c2)ccc1O | enzyme activity | inhibitor |  | 1 µM | activity vs control | 85% |
| O=C1NC(=O)c2cc(Nc3ccc(F)cc3)c(Nc3ccc(F)cc3)cc21 | cell-free assay |  |  | 0.5 µM | remaining signal | 102% |
| Cc1ccc(NC(=O)c2ccc(C)c(C(F)(F)F)c2)cc1C#Cc1nn(C2CCC(O)CC2)c2ncnc(N)c12 (stereo not shown) | cell-free assay |  |  | 10 µM | remaining signal | 90% |
| O=C(Nc1cnn(-c2csc(C(=O)NC3COC3)c2)c1)Nc1ccccc1Cl | enzyme activity | inhibitor |  | 5 µM | remaining activity | 98% |
| COc1cc(Nc2cnc(C#N)c(O[C@H](C)CN(C)C)n2)ncc1-c1cnn(C)c1 | enzyme activity | inhibitor | radiometric | 10 µM | remaining activity | 80% |
| Cc1cnc(NC2CCOCC2)nc1-n1cnc(C(=O)NC(CN)c2cc(F)cc(Cl)c2)c1 (stereo not shown) | enzyme activity | inhibitor | radiometric | 1 µM | remaining activity | 85% |
| CCOc1cc(-c2nncn2C)ccc1Nc1ncc2cc(C)nc(NCC(C)(C)C)c2n1 | enzyme activity | inhibitor | FRET | 1 µM | inhibition | < 15% |
| FC(F)(F)Oc1cccc(-c2cnc3ccc(-c4ccncc4)nn23)c1 | enzyme activity | inhibitor | radiometric | 1 µM | activity vs control | 96% |
| Cc1ccc(Nc2nccc(N(C)c3ccc4c(C)n(C)nc4c3)n2)cc1S(N)(=O)=O | enzyme activity | inhibitor |  | 10 µM | inhibition | 45% |
| COc1cc2ncnc(Nc3ccc(Oc4ccccc4)cc3C)c2cc1OC | enzyme activity | inhibitor |  | 1 µM | inhibition | -3% |
| CC(C)c1ccc(NC(=O)c2cccs2)c(-c2nc3ccccc3[nH]c2=O)c1 | enzyme activity | inhibitor |  | 1 µM | activity vs control | 106% |
